# Yeast life ext: extends the lifespan of yeast; S. cerevisiae growth with nicotinamide, OD615; deaD strain in restrictive glucose medium; inhibition of the nicotinamide effect, % at 10 µM; 0.68% of 130,000 active;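 active = inhibition above a set limit, placed 3 SD over the median of all compounds, cut at about 26% in these data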
#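 Test system: DeaD-strain S. cerevisiae / Buffer or medium: restrictive glucose medium / Also added: nicotinamide 1.5 mM / Doses: one concentration, 10 µM, DMSO 0.25% / Schedule: 48 h at 30 °C / Signal: OD615 measurement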
# Yeast growth inh: reduces growth of yeast BB579 in restrictive medium. S. cerevisiae BB579 growth, OD615, 48 h. inhibition, % at 10 µM. 0.51% of 140,000 active;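 active = inhibition above a set limit, 3 SD over the mean compound inhibition, cut at about 44% in these data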
#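 System: Saccharomyces cerevisiae DeaD strain BB579, replicative lifespan model yeast | Buffer or medium: Restrictive glucose-based CSMM-D medium | Times: 4 h preincubation and 48 h exposure at 30 °C | Detection: OD615 turbidity measurement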
# MT stabilize HCS: microtubule stabilization, imaging screen | 0.83% of 200,000 active | % tubulin-high responders, % at 10 µM | HeLa tubulin immunostaining HCS, 24 h; share of cells brighter than vehicle mean+2SD;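 active = plate Z-score above 3 for both tubulin-high and condensed-nucleus cell shares, with cell loss under 80%, at 10 µM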;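 also: anti alpha tubulin signal scored within the nucleus-defined area of each cell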
# bCat nuc transl: alters nuclear translocation of beta-catenin in HeLa cells; immunofluorescence imaging; nuclear translocation activity, % at 5 µM; 0.3% of 190,000 active;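 active = nuclear translocation activity above 50% at 5 µM, with a well cell count of 50 or more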;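 also: per-cell ratio of nuclear to cytoplasmic median beta-catenin stain intensity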
#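 Test system: human HeLa cells, native beta-catenin. Compound dosing: 5 µM primary single dose, 0.1% DMSO, 0.02–20 µM confirmation series. Incubation: compound exposure 24 h at 37°C. Detection: beta-catenin immunostaining with DAPI counterstain, 20x imaging, 6 fields/well. Read-out basis: Nuclear/cytoplasmic beta-catenin signal ratio, % activation.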
# RAM network inh: inhibitors of the yeast RAM network. inhibition, % at 50 µM. S. cerevisiae dse1pr::URA3 reporter, 5-FOA growth OD615, 2 d; analog-sensitive cbk1-as2 kinase mutant strain. 1.8% of 190,000 active;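 active = inhibition above a set limit, 3 SD over mean compound inhibition, cut at about 8.4% in these data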;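 also: inhibition rescues growth on 5-FOA so higher OD means more RAM inhibition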
# Efa HMGR inh: inhibitors of class II HMG-CoA reductase from Enterococcus faecalis. purified E. faecalis HMGR, NADPH absorbance 340 nm kinetic. inhibition, % at 10 µM. 0.41% of 190,000 active;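 active = inhibition above a set limit, the median over all tested compounds plus 3 SD, cut at about 9.5% in these data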;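 also: enzyme runs in reverse so mevalonate oxidation gives rising NADPH absorbance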
# Hits are given with their value; n = inactive; x = no result given. An excerpt weighted towards active compounds, which were near 3.5% of everything screened.
SMILES,Yeast life ext,Yeast growth inh,MT stabilize HCS,bCat nuc transl,RAM network inh,Efa HMGR inh
Cc1cc(NC(=O)Nc2ccccc2F)ccc1Br,x,x,n,n,n,n
Cc1nc2ccc(NC(=O)c3ccc(Cl)c([N+](=O)[O-])c3)cc2s1,n,n,n,n,n,n
CCCN(CCC)C(=O)CSc1nc2ccccc2c(=O)n1CC1COc2ccccc2O1 (stereo not drawn),n,n,n,x,9.0,n
COc1ccc(CC(=O)NNC(=O)c2cccs2)cc1,n,n,n,n,n,n
CC(C)CN(Cc1cc(=O)oc2cc3c(cc12)CCCC3)CC(C)C,x,x,x,n,x,x
Cc1ccc(C(=O)NC(=S)Nc2cccc(NC(=O)c3ccccc3)c2)cc1[N+](=O)[O-],n,n,n,n,10.1,n
CN(NC(=O)c1ccc(Cl)cc1)c1nc(-c2ccccc2)nnc1C(F)(F)F,n,n,n,n,n,n
CCOc1ccc(Br)cc1/C(C)=N\NC1=NCCN1,n,n,35,82,n,n
C/C(N)=C(/C#N)C(=O)COC(=O)Cc1coc2cc(C)ccc12,x,x,n,n,n,n
OCCN(CCO)CC(O)COc1ccc(C23CC4CC(CC(C4)C2)C3)cc1 (stereo not drawn),n,45.9,n,n,n,n
CCOc1ccc(C(C)=O)cc1CSc1nc2nc(C)cc(C)n2n1,x,x,n,n,n,n
CC(C)(C)c1ccc(-c2nnc(SCC(=O)NC3CCS(=O)(=O)C3)n2N)cc1 (stereo not drawn),x,x,n,n,n,n
O=C(CNC1CCCCC1)Nc1cc(S(=O)(=O)N2CCOCC2)ccc1Cl,x,x,n,n,n,n
C/C(CCN1CCc2nc(-c3ccccc3)c(-c3ccccc3)cc2C1)=N\O[C@@H](C)c1cn([C@H](CO)Cc2ccccc2)nn1,n,n,n,n,n,10.0
O=C(O)c1cc(-c2ccc(/C=C3/SC(=S)N(Cc4ccccc4)C3=O)o2)ccc1Cl,x,x,n,n,9.4,n
Cc1ccccc1Nc1nc(CSc2nnnn2-c2ccccc2)cs1,n,n,n,x,n,n
COc1cccc(N(C(=O)CCl)C(C(=O)NCCc2ccccc2)c2cccs2)c1 (stereo not drawn),n,n,n,n,9.2,n
CC(=O)N1C(=O)/C(=C2\SC(=S)N(NS(=O)(=O)c3ccc(C)cc3)C2=O)c2ccccc21,x,x,n,n,10.6,n
CN(CCCC(=O)NC1CC(C)(C)NC(C)(C)C1)S(=O)(=O)c1ccc([N+](=O)[O-])cc1,x,x,n,n,n,n
COc1cc(-c2nnc(SCc3ccccc3Cl)o2)cc(OC)c1OC,n,n,n,n,11,n
CCCOc1ccc(-c2c(C(=O)N/N=C/c3ccccc3)nnn2-c2nonc2N)cc1,x,x,x,n,x,x
O=C1CCCc2oc3c(cc(NS(=O)(=O)c4ccc5c6c(cccc46)C(=O)N5)c4ccccc43)c21,x,x,x,n,x,x
COc1cc(-c2nnc(SCc3c(F)cccc3Cl)o2)cc(OC)c1OC,n,n,n,n,11,n
COc1cc(NS(=O)(=O)c2ccc(NC(=S)NC(=O)/C=C/c3ccc(F)cc3)cc2)ncn1,x,x,x,n,x,x
COC(=O)C1=C(C)NC2=C(C(=O)CC(c3cccs3)C2)C1c1ccsc1 (stereo not drawn),n,n,26,n,n,n
SMILES,Yeast life ext,Yeast growth inh,MT stabilize HCS,bCat nuc transl,RAM network inh,Efa HMGR inh
O=C(Nc1ccccc1)N1CCC(c2nc(-c3ccc(S(=O)(=O)N4CCOCC4)cc3)no2)CC1,n,n,26.2,n,n,n
CCCSc1cc(NCCOC(=O)CCC)c([N+](=O)[O-])c2nonc12,28.3,n,n,n,n,n
C/C(CCc1oc2ccc(Cl)cc2c1-c1ccc(C)o1)=N\O,x,n,n,n,9.4,n
CC1=NN(Cc2ccccc2)C(=O)C1C(c1ccccc1)C(C#N)C#N (stereo not drawn),38,n,n,n,n,n
COc1ccc(/C=N/NC(=O)c2ccc(Cn3cc([N+](=O)[O-])cn3)o2)c(OC)c1C,n,n,n,n,9.5,n
COc1cccc(OC)c1C(=O)Nc1cc(C)nn1-c1nc2ccccc2[nH]1,x,x,9.3,n,n,n
CC1=CC(C2CC(=O)N(c3ccc(C)cc3)C2=O)CC2C(=O)N(c3ccc(C)cc3)C(=O)C12 (stereo not drawn),x,x,n,n,n,n
Clc1cccc(Cl)c1COc1ccccc1CNn1cnnc1,x,x,22,n,n,n
COC(=O)Cn1c2ccc(Cl)cc2c2nc(C)sc21,x,x,x,n,x,x
COc1ccc(CC(=O)OCC(=O)N2N=C(c3ccccc3)CC2c2ccc(OC)cc2)cc1 (stereo not drawn),n,n,n,n,8.9,n
COc1ccccc1N=Nc1nc(-c2ccccc2)c(-c2ccccc2)[nH]1,n,n,n,n,n,n
CCc1ccc(N(CC(=O)NCc2ccc(F)cc2)C(=O)c2csnn2)cc1,x,x,n,n,n,n
COc1ccccc1C(=O)N/C(=C/c1cccc([N+](=O)[O-])c1)C(=O)Nc1cccc(C(=O)O)c1,x,x,n,n,n,n
CC(=O)c1c(COC(=O)c2ccccc2Cl)nc2ccccc2[n+]1[O-],x,x,x,n,x,x
CCc1ccccc1NC(=O)CN(C)C(=O)CSc1nn(-c2ccc(F)cc2)c(=S)s1,n,n,n,n,n,n
COC(=O)CSC1=C(C#N)C(c2ccc(C)o2)CC(=O)N1 (stereo not drawn),x,x,17,n,n,n
Cc1ccc(C(=O)OCn2ncc(Cl)c(Cl)c2=O)cc1,n,86,n,n,n,n
O=C(NCc1ccc(Cl)cc1)C1CCN(S(=O)(=O)c2ccc(F)cc2)CC1,x,x,n,n,n,n
COc1ccc2[nH]c(=O)c(CN(Cc3cccs3)C(=S)Nc3cccc(C)c3)cc2c1,n,n,n,n,10,n
COC(=O)CSc1nc(-c2ccccc2)c2c(c1C#N)CCCC2,n,n,n,n,8.6,n
CC/C(=N\NC(=O)CCC(=O)NCc1ccccc1)c1ccc(O)cc1,x,x,11.6,n,n,n
O=[N+]([O-])c1c(NCCCO)cc(Sc2nc3ccccc3s2)c2nonc12,n,n,n,x,n,n
Cc1ccc(C)c(-n2c3nc(=O)[nH]c(=O)c-3cc3cc([N+](=O)[O-])ccc32)c1,n,n,n,92.6,n,n
CCOC(=O)c1oc2ccc(CNCCO)c(Cl)c2c1C,n,n,n,n,n,10
O=C(O)c1ccccc1-n1c(-c2ccccc2)cc2c1CCCC2=O,x,x,n,n,n,n
Oc1c(Br)cc(Br)cc1C=Nc1ccc2c(c1)OCO2,n,96.8,n,n,n,n
CCOCC(=O)Nc1cc(C(=O)OC)ccc1C(=O)OC,n,n,n,n,n,n
Cc1c(Cl)cn2c(=O)cc(CN3CCN(c4ccc(F)cc4)CC3)nc2c1Cl,x,x,n,n,n,n
CCOc1ccc(/C=N/NC(=O)c2nnn(-c3nonc3N)c2-c2ccc(OCC)cc2)cc1,n,n,n,n,9.4,n

# Screening results: PubChem, several laboratories
